{"source": "ChEMBL document CHEMBL1144540", "about": "“Analgesic agents without gastric damage: design and synthesis of structurally simple benzenesulfonanilide-type cyclooxygenase-1-selective inhibitors” (Bioorg Med Chem, 2007)", "note": "Active and inactive are the calls of the source. The calls are words filed in the database; no cut-off is given here."}
{"system": "Rattus norvegicus", "assay": "Effect on gastric damage in rat assessed as induction of gastric ulcer at 30 mg/kg, po after 5 hrs", "type": "functional, organism-based", "design": "dose 30 mg/kg", "conditions": "Stomach", "outline": "(§1)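 Male rats, 170–200 g, given a single oral dose in 0.5% CMC vehicle (n = 3–5 per group). Ulcer lengths were measured in millimetres and summed to give an overall gastric damage score per rat. Data are means with SEM.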"}
{"molecule": "CC(=O)Oc1ccccc1C(=O)O", "Activity": "Active"}
{"biological_target": "T1, Prostaglandin G/H synthase 1 (Ovis aries) (UniProt P05979)", "T1 sequence (whole entry)": "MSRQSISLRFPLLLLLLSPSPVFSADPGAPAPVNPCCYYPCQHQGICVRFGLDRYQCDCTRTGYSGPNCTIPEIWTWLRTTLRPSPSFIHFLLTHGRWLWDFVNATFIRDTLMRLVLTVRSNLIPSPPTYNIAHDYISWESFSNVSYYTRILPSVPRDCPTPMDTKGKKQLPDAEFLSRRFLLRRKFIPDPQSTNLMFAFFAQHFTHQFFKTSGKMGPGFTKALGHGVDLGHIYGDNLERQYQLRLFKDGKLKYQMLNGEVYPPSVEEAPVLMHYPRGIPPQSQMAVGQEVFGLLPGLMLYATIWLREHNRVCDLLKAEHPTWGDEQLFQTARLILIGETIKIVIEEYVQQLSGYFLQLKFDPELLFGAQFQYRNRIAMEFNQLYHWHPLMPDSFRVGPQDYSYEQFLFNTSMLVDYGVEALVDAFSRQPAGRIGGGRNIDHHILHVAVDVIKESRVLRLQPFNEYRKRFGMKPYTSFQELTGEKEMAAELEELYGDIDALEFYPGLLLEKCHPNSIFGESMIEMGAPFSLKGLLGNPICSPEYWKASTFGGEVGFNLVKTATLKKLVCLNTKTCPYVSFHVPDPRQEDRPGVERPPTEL", "assay": "Inhibition of ovine COX1 at 100 uM", "conditions": "not given", "outline": "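Colorimetric ovine COX inhibitor screening kit, run per the supplier's protocol. […] Each experiment was run at least twice and the mean was reported.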", "units": {"inhibition": "%"}}
{"molecule": "Nc1ccc(S(=O)(=O)Nc2ccc(C(F)(F)F)cc2)cc1", "inhibition": 14}
{"molecule": "CN(c1ccc(F)cc1)S(=O)(=O)c1ccc(N)cc1", "inhibition": 0}
{"molecule": "COc1cc(N)ccc1NS(=O)(=O)c1ccc(Cl)cc1", "inhibition": 1}
{"molecule": "Nc1ccc(S(=O)(=O)Nc2ccc(Cl)cc2)cc1", "inhibition": 70}
{"molecule": "Cc1ccccc1NS(=O)(=O)c1ccc(N)cc1", "inhibition": 5}
{"molecule": "Nc1ccc(NS(=O)(=O)c2ccc(Cl)cc2)c(C(F)(F)F)c1", "inhibition": 7}
{"molecule": "Nc1ccc(S(=O)(=O)Nc2ccc(Cl)cc2Cl)cc1", "inhibition": 6}
{"molecule": "CN(c1ccc(C(F)(F)F)cc1)S(=O)(=O)c1ccc(N)cc1", "inhibition": 9}
{"molecule": "COc1ccc(NS(=O)(=O)c2ccc(NS(C)(=O)=O)cc2)cc1", "inhibition": 8}
{"molecule": "Cc1cccc(NS(=O)(=O)c2ccc(NS(C)(=O)=O)cc2)c1", "inhibition": 3}
{"molecule": "COc1ccc(NS(=O)(=O)c2ccc([N+](=O)[O-])cc2)cc1", "inhibition": 0}
{"molecule": "O=C(O)c1ccc(S(=O)(=O)Nc2ccccc2)cc1", "inhibition": 11}
{"molecule": "Cc1cccc(NS(=O)(=O)c2ccc(C(=O)O)cc2)c1", "inhibition": 0}
{"molecule": "CN(c1ccc(Cl)cc1)S(=O)(=O)c1ccc(N)cc1", "inhibition": 78}
{"molecule": "CN(c1ccc(N)cc1)S(=O)(=O)c1ccc(Cl)cc1", "inhibition": 68}
{"molecule": "COc1ccc(N(C)S(=O)(=O)c2ccc(N)cc2)cc1", "inhibition": 6}
{"molecule": "Cc1cc(C)cc(NS(=O)(=O)c2ccc(NS(C)(=O)=O)cc2)c1", "inhibition": 0}
{"molecule": "Nc1ccc(S(=O)(=O)Nc2ccccc2)cc1", "inhibition": 0}
{"molecule": "Cc1ccccc1NS(=O)(=O)c1ccc(NS(C)(=O)=O)cc1", "inhibition": 0}
{"molecule": "Cc1ccc(NS(=O)(=O)c2ccc([N+](=O)[O-])cc2)cc1", "inhibition": 44}
{"molecule": "Nc1ccc(S(=O)(=O)Nc2ccc(Br)cc2)cc1", "inhibition": 23}
{"molecule": "Cc1ccc(NS(=O)(=O)c2ccc(N)cc2)cc1", "inhibition": 52}
{"molecule": "O=C(O)c1ccc(S(=O)(=O)Nc2ccc(C(F)(F)F)cc2)cc1", "inhibition": 0}
{"molecule": "Nc1ccc(S(=O)(=O)Nc2ccc(F)cc2)cc1", "inhibition": 15}
{"molecule": "Nc1ccc(NS(=O)(=O)c2ccc(Cl)cc2)cc1", "inhibition": 3}
{"molecule": "CN(c1ccc(Br)cc1)S(=O)(=O)c1ccc(N)cc1", "inhibition": 21}
{"molecule": "Nc1ccc(S(=O)(=O)Nc2ccccc2Cl)cc1", "inhibition": 53}
{"molecule": "O=[N+]([O-])c1ccc(S(=O)(=O)Nc2ccc(C(F)(F)F)cc2)cc1", "inhibition": 1}
{"molecule": "CN(c1ccc(Cl)cc1)S(=O)(=O)c1cccc(N)c1", "inhibition": 39}
{"molecule": "CS(=O)(=O)Nc1ccc(S(=O)(=O)Nc2ccccc2)cc1", "inhibition": 0}
{"molecule": "CN(c1ccc(I)cc1)S(=O)(=O)c1ccc(N)cc1", "inhibition": 18}
{"molecule": "CS(=O)(=O)Nc1ccc(S(=O)(=O)Nc2ccc(Cl)cc2)cc1", "inhibition": 11}
{"molecule": "COc1cc(N)ccc1N(C)S(=O)(=O)c1ccc(Cl)cc1", "inhibition": 73}
{"molecule": "CS(=O)(=O)Nc1ccc(S(=O)(=O)Nc2cc(C(F)(F)F)cc(C(F)(F)F)c2)cc1", "inhibition": 0}
{"molecule": "O=[N+]([O-])c1ccc(S(=O)(=O)Nc2ccccc2)cc1", "inhibition": 0}
{"molecule": "Cc1ccc(N(C)S(=O)(=O)c2ccc(N)cc2)cc1", "inhibition": 21}
{"molecule": "Cc1cc(N)ccc1NS(=O)(=O)c1ccc(Cl)cc1", "inhibition": 7}
{"molecule": "CCCN(c1ccc(Cl)cc1)S(=O)(=O)c1ccc(N)cc1", "inhibition": 0}
{"molecule": "O=C(O)c1ccc(S(=O)(=O)Nc2cc(C(F)(F)F)cc(C(F)(F)F)c2)cc1", "inhibition": 25}
{"molecule": "Cc1cccc(NS(=O)(=O)c2ccc([N+](=O)[O-])cc2)c1", "inhibition": 3}
{"molecule": "Cc1ccccc1NS(=O)(=O)c1ccc([N+](=O)[O-])cc1", "inhibition": 0}
{"molecule": "Cc1cc(C)cc(NS(=O)(=O)c2ccc(N)cc2)c1", "inhibition": 13}
{"molecule": "Cc1ccc(NS(=O)(=O)c2ccc(NS(C)(=O)=O)cc2)cc1", "inhibition": 12}
{"molecule": "Nc1ccc(S(=O)(=O)Nc2cccc(Cl)c2)cc1", "inhibition": 18}
{"molecule": "COc1ccc(NS(=O)(=O)c2ccc(C(=O)O)cc2)cc1", "inhibition": 3}
{"molecule": "Nc1ccc(S(=O)(=O)Nc2ccc(I)cc2)cc1", "inhibition": 18}
{"molecule": "Cc1ccccc1NS(=O)(=O)c1ccc(C(=O)O)cc1", "inhibition": 21}
{"molecule": "Nc1ccc(S(=O)(=O)Nc2cc(C(F)(F)F)cc(C(F)(F)F)c2)cc1", "inhibition": 30}
{"molecule": "CCN(c1ccc(Cl)cc1)S(=O)(=O)c1ccc(N)cc1", "inhibition": 10}
{"molecule": "Cc1cc(N)ccc1N(C)S(=O)(=O)c1ccc(Cl)cc1", "inhibition": 77}
{"molecule": "CS(=O)(=O)Nc1ccc(S(=O)(=O)Nc2ccc(C(F)(F)F)cc2)cc1", "inhibition": 8}
{"molecule": "CN(c1ccccc1)S(=O)(=O)c1ccc(N)cc1", "inhibition": 48}
{"molecule": "O=[N+]([O-])c1ccc(S(=O)(=O)Nc2cc(C(F)(F)F)cc(C(F)(F)F)c2)cc1", "inhibition": 19}
{"molecule": "Cc1cc(C)cc(NS(=O)(=O)c2ccc([N+](=O)[O-])cc2)c1", "inhibition": 0}
{"molecule": "O=[N+]([O-])c1ccc(S(=O)(=O)Nc2ccc(Cl)cc2)cc1", "inhibition": 6}
{"molecule": "Cc1cccc(NS(=O)(=O)c2ccc(N)cc2)c1", "inhibition": 8}
{"biological_target": "T2, Prostaglandin G/H synthase 1 (Ovis aries, UniProt P05979)", "T2 sequence (P05979 whole entry)": "T1 sequence (whole entry)", "assay": "Inhibition of ovine COX1", "conditions": "not given", "outline": "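Colorimetric ovine COX inhibitor screening kit, run per the supplier's protocol. Each experiment was run at least twice and the mean was reported.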", "units": {"IC50": "µM"}}
{"molecule": "Nc1ccc(S(=O)(=O)Nc2ccc(Cl)cc2)cc1", "IC50": 12}
{"molecule": "CN(c1ccc(Cl)cc1)S(=O)(=O)c1ccc(N)cc1", "IC50": 3.2}
{"molecule": "CN(c1ccc(N)cc1)S(=O)(=O)c1ccc(Cl)cc1", "IC50": 9.2}
{"molecule": "COc1cc(N)ccc1N(C)S(=O)(=O)c1ccc(Cl)cc1", "IC50": 20}
{"molecule": "Cc1cc(N)ccc1N(C)S(=O)(=O)c1ccc(Cl)cc1", "IC50": 26}
{"system": "Rattus norvegicus", "assay": "Effect on gastric damage in rat assessed as induction of gastric ulcer at 10 mg/kg, po after 5 hrs", "type": "functional, organism-based", "design": "dose 10 mg/kg", "conditions": "Stomach", "outline": "as §1"}
{"molecule": "COc1ccc2c(c1)c(CC(=O)O)c(C)n2C(=O)c1ccc(Cl)cc1", "Activity": "Active"}
